Tests used:
[1] = Redox activity of compound assessed as redox index at 100 uM measured by H2DCFDA assay; assay type: physicochemical
Summary of the method: (§1)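 Reactive oxygen species, with or without the reducing agent TCEP, detected with the fluorescent probe H2DCFDA. Compound spectral interference (autofluorescence) checked under the assay conditions.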

[2] = Redox activity of compound assessed as redox index at 100 uM in presence of 100 uM TCEP measured by H2DCFDA assay; assay type: physicochemical; summary of the method: as §1
[3] = biological target: UDP-N-acetylglucosamine 1-carboxyvinyltransferase (Escherichia coli K-12) (UniProt P0A749); experiment: Inhibition of recombinant Escherichia coli MurA assessed as residual activity at 500 uM using UDP-N-acetylglucosamine as substrate and measured by malachite green based colorimetric assay relative to control
Chain of UDP-N-acetylglucosamine 1-carboxyvinyltransferase (Escherichia coli K-12) (P0A749 whole entry): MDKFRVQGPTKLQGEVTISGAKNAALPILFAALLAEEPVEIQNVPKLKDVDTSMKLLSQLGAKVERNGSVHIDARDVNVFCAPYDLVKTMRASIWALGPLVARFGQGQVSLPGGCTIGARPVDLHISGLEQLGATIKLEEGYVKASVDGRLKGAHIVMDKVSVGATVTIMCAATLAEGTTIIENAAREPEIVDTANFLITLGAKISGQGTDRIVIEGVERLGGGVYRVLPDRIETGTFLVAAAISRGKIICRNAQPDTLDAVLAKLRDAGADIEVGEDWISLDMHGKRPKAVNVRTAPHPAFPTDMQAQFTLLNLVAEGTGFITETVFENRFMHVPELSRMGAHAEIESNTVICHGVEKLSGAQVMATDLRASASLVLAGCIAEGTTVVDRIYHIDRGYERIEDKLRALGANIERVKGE
Summary of the method: (§2)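 Screened at 500–625 μM with malachite green colorimetric read-out. Activity threshold was <50% residual activity.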

[4] = Redox activity of compound assessed as redox index at 100 uM measured by HRP-PR assay; assay type: physicochemical
Summary of the method: (§3)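 H2O2 from redox cycling, with or without DTT, detected with horseradish peroxidase-phenol red (HRP-PR).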

[5] = biological target: Replicase polyprotein 1ab (Severe acute respiratory syndrome coronavirus 2) (UniProt P0DTD1); experiment: Inhibition of recombinant SARS-CoV-2 3CLpro expressed in Escherichia coli NiCo21(DE3) assessed as residual activity at 500 uM using DABCYL-KTSAVLQSGFRKME-EDANS as substrate preincubated for 30 mins in presence of 1mM DTT followed by substrate addition and measured by FRET assay relative to control
Summary of the method: (§4)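 Kinetic fluorescence read-out of cleavage of a FRET substrate carrying a DABCYL–EDANS pair. Compounds were tested at 500–625 μM, and <50% residual activity was taken as the activity threshold. To exclude false positives, absorbance at the excitation and emission wavelengths and autofluorescence of the compounds were measured.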

[6] = biological target: Replicase polyprotein 1ab (Severe acute respiratory syndrome coronavirus 2) (UniProt P0DTD1); experiment: Inhibition of recombinant SARS-CoV-2 3CLpro expressed in Escherichia coli NiCo21(DE3) assessed as residual activity at 500 uM using DABCYL-KTSAVLQSGFRKME-EDANS as substrate preincubated for 30 mins followed by substrate addition and measured by FRET assay relative to control; summary of the method: as §4
[7] = biological target: D-alanine--D-alanine ligase B (Escherichia coli K-12) (UniProt P07862); experiment: Inhibition of recombinant Escherichia coli DdlB assessed as residual activity at 500 uM using D-alanine as substrate incubated for 20 mins and measured by malachite green based colorimetric assay relative to control; summary of the method: as §2
[8] = Redox activity of compound assessed as redox index at 10 uM measured by resazurin assay; assay type: physicochemical
Summary of the method: (§5)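 Free radicals formed by redox cycling with DTT detected with resazurin by fluorimetric read-out. Spectral interference checked.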

[9] = Thiol reactivity of compound measured by TNB2- assay; assay type: physicochemical
Summary of the method: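 Reactivity toward the thiol surrogate TNB2– in a nonproteinaceous setting without TCEP. Reversibility tested by adding TCEP and checking that absorbance was restored.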

[10] = tested on: Mycobacterium tuberculosis; experiment: Inhibition of Mycobacterium tuberculosis MetAP1a assessed as residual activity at 625 uM using L-methionine 7-amido-4-methylcoumarin as fluorogenic substrate and measured by fluorescence based assay
Summary of the method: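 Kinetic fluorescence assay in which the enzyme hydrolyses L-methionine 7-amido-4-methylcoumarin to fluorescent 7-amino-4-methylcoumarin. Compounds were tested at 500–625 μM, and activity was called at <50% residual activity. Spectral interference was checked by measuring absorbance at the excitation and emission wavelengths and compound autofluorescence.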

[11] = Redox activity of compound assessed as redox index at 100 uM in presence of 1 mM DTT measured by HRP-PR assay; assay type: physicochemical; summary of the method: as §3
[12] = biological target: UDP-N-acetylglucosamine 1-carboxyvinyltransferase (Escherichia coli K-12) (UniProt P0A749); experiment: Inhibition of recombinant Escherichia coli MurA assessed as residual activity at 500 uM using UDP-N-acetylglucosamine as substrate preincubated for 30 mins followed by substrate addition and measured by malachite green based colorimetric assay relative to control
Summary of the method: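 E. coli MurA at 500–625 μM with 30 min preincubation before substrate addition. Malachite green colorimetric read-out. Activity threshold was <50% residual activity.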

[13] = Redox activity of compound assessed as redox index at 1 uM measured by resazurin assay; assay type: physicochemical; summary of the method: as §5
[14] = biological target: UDP-N-acetylglucosamine 1-carboxyvinyltransferase (Escherichia coli K-12) (UniProt P0A749); experiment: Inhibition of recombinant Escherichia coli MurA assessed as residual activity at 500 uM using UDP-N-acetylglucosamine as substrate preincubated for 30 mins in presence of 1 mM DTT followed by substrate addition and measured by malachite green based colorimetric assay relative to control
[15] = Aqueous stability of the compound at pH 7.4 measured after 60 mins by spectrophotometric analysis; assay type: physicochemical; conditions: buffer, pH 7.4, 1 h
Summary of the method: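 Followed by spectrophotometry as changes in the compound absorption spectrum over time in 50 mM Tris-HCl pH 7.4, 0.5 mM EDTA, read after 60 min in 96-well microplate format. Compounds with low absorbance were not evaluated.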

Structure (SMILES) | Activity_index [1] | Activity_index [2] | Activity [3] [%] | Activity_index [4] | Activity [5] [%] | Activity [6] [%] | Activity [7] [%] | Activity_index [8] | Activity [9] | Activity [10] [%] | Activity_index [11] | Activity [12] [%] | Activity_index [13] | Activity [14] [%] | Stability [15]
CC(C)(C)c1csc(N)n1 | 1.1 | 0.5 | 5.7 | 1 | 79.1 | 13 | 94 | 0.9 | Active | 128 | 1 | 3.5 | 1.1 | 106 | –
Brc1nncs1 | 1 | 1.2 | 47 | 1 | 78.3 | 5.1 | 93 | 0.9 | Active | 106 | 1 | 143 | 0.9 | 114 | –
Nc1nc(-c2ccncc2)cs1 | 1.1 | 1.2 | 86.7 | 0.8 | 77.8 | 91.9 | 96 | 1 | – | 110 | 1 | 56.7 | 1 | 103 | Stable
O=C(O)c1csc(-c2ccncc2)n1 | 1 | 1.1 | 103 | 1 | 94.4 | 98 | 96 | 1 | – | 93.4 | 1 | 90.4 | 1 | 106 | Stable
Nc1nnc(C2CC2)s1 | 1.2 | 1.2 | 3.5 | 1.1 | 79.3 | 34.2 | 96 | 0.9 | – | 92.5 | 1.1 | 2.2 | 0.9 | 99.8 | Stable
Cc1nnc(N)s1 | 1 | 1 | 92.9 | 1 | 81.9 | 121 | 98 | 0.9 | – | 114 | 1 | 89.5 | 0.9 | 99.4 | Stable
CNc1nnc(C(F)(F)F)s1 | 1.2 | 1.1 | 99.5 | 1 | 82.3 | 147 | 98 | 1 | – | 101 | 1 | 113 | 1 | 102 | Stable
Nc1nnc(C(F)(F)F)s1 | 1 | 0.9 | 56.9 | 1 | 82.9 | 66.8 | 100 | 1 | – | 142 | 1 | 18 | 0.9 | 101 | Stable
CCOC(=O)c1cnc(Br)s1 | 0.9 | 1.1 | 60.1 | 1 | 66.4 | 10.2 | 90 | 1 | – | 92.3 | 1 | 14.9 | 0.9 | 103 | Stable
Cc1cnc(Br)s1 | 0.9 | 0.9 | 45.2 | 1 | 79.1 | 19.8 | 77 | 1 | Active | 116 | 1 | 8.2 | 0.9 | 105 | –
NCCc1cn(Cc2cscn2)nn1 | 1.2 | 1.5 | 28.1 | 0.9 | 87.4 | 87.2 | 82 | 0.9 | Active | 94 | 1 | 0 | 1 | 110 | –
Cc1nc(-c2ccc(C(=O)O)cc2)cs1 | 0.9 | 0.9 | 102 | 1 | 81.2 | 149 | 94 | 1.1 | – | 136 | 1 | 113 | 0.9 | 101 | Stable
COC(=O)CC(=O)Nc1ncc(Br)s1 | 1.2 | 1 | 97.9 | 1 | 86 | 95.3 | 88 | 0.9 | – | 78.2 | 1 | 60.9 | 1 | 107 | Stable
Cc1nc(Br)sc1C(=O)O | 1.2 | 1.1 | 72.4 | 1 | 92.9 | 100 | 94 | 0.9 | – | 43.4 | 1 | 18.5 | 0.9 | 102 | Stable
Fc1ccc(-c2csc(Br)n2)cc1F | 0.8 | 0.9 | 89.1 | 1 | 78.9 | 85.1 | 136 | 0.9 | – | 84.4 | 1 | 12 | 0.9 | 81.9 | Unstable
Cc1csc(N)n1 | 1 | 0.8 | 99.3 | 1 | 82.4 | 96.7 | 90 | 1 | – | 123 | 1 | 93.3 | 0.9 | 102 | Stable
Nc1nc(C(=O)O)cs1 | 2.1 | 1.6 | 1.6 | 1 | 84.9 | 14.2 | 96 | 1.1 | Active | 155 | 1 | 0 | 1 | 107 | –
